Calls of active or inactive are those of the source. The rule behind the calls is not given here.
biological target: Phosphoglycerate mutase 1 (Homo sapiens, UniProt P18669); assay: Inhibition of human recombinant PGAM1 by measuring decrease in OD by enzyme based assay; settings: not given
In short: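 C-terminal His6-tagged PGAM1, Ni-NTA purified, 4.6 nM, preincubated with inhibitor in DMSO; coupled enolase/pyruvate kinase M2/LDH system in 100 mM Tris-HCl, 100 mM KCl, 5 mM MgCl2, 1 mM ADP, 0.2 mM NADH, 4 mM 3PG; NADH loss read at 340 nm. Counter-screen without PGAM1 using 4 mM 2PG. Mean ± s.d., n=3.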

Sequence of Phosphoglycerate mutase 1 (P18669 whole entry): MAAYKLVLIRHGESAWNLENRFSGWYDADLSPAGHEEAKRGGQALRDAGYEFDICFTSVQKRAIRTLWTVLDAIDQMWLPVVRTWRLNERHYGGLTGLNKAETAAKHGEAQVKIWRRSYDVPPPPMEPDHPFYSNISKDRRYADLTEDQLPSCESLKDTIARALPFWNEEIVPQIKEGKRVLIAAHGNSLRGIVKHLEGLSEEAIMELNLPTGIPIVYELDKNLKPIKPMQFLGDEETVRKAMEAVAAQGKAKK

SMILES	IC50
O=C1c2ccccc2C(=O)c2c1cc(NS(=O)(=O)c1ccc(-c3ccccc3)cc1)c(O)c2O	0.25 µM
O=C1c2ccccc2C(=O)c2c1cc(NS(=O)(=O)C1CCCCC1)c(O)c2O	1.75 µM

test system: NCI-H1299; assay: Antiproliferative activity against human H1299 cells assessed as reduction in cell viability measured after 72 hrs by MTT assay; assay type: functional, cell-based; settings: NCI-H1299, 72 h
In short: (§1)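 Cells grown in RPMI-1640 (H1299, PC9) or F-12K (A549) with 10% FBS and penicillin/streptomycin; 2000 H1299 or A549 or 1000 PC9 cells per well, attached 24 h, exposed to inhibitor 72 h; MTT 0.5 mg/mL for 4 h, absorbance at 570 nm; mean ± s.d., n=3.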

SMILES	IC50
O=C1c2ccccc2C(=O)c2c1cc(NS(=O)(=O)c1ccc(-c3ccccc3)cc1)c(O)c2O	6.4 µM
O=C1c2ccccc2C(=O)c2c1cc(NS(=O)(=O)C1CCCCC1)c(O)c2O	21.8 µM

test system: A549; assay: Antiproliferative activity against human A549 cells assessed as reduction in cell viability measured after 72 hrs by MTT assay; assay type: functional, cell-based; settings: A549, 72 h; in short: as §1

SMILES	IC50
O=C1c2ccccc2C(=O)c2c1cc(NS(=O)(=O)c1ccc(-c3ccccc3)cc1)c(O)c2O	10.3 µM

test system: PC-9; assay: Antiproliferative activity against human PC-9 cells assessed as reduction in cell viability measured after 72 hrs by MTT assay; assay type: functional, cell-based; settings: PC-9, 72 h; in short: as §1

SMILES	IC50
O=C1c2ccccc2C(=O)c2c1cc(NS(=O)(=O)c1ccc(-c3ccccc3)cc1)c(O)c2O	4.8 µM

test system: not listed separately; assay: AUC (0 to 24 hrs) in ICR mouse at 100 mg/kg, ip measured upto 24 hrs by LC-MS analysis; assay type: ADME, organism-based; parameters: route intraperitoneal, dose 100 mg/kg, time <=24; settings: in vivo
In short: (§2)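 Male ICR mice, single intraperitoneal 100 mg/kg in 7% DMSO/7% Cremophor EL/86% PBS; heparinised blood at 0.25, 0.5, 1, 2, 4, 6, 10, 24 h; plasma extracted with methanol, quantified by HPLC against a standard curve (water/methanol with 0.1% TFA gradient); n = 3 animals per time point.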

SMILES	AUC(0-t)
O=C1c2ccccc2C(=O)c2c1cc(NS(=O)(=O)c1ccc(-c3ccccc3)cc1)c(O)c2O	239 µg·h/mL

test system: not listed separately; assay: AUC (0 to infinity) in ICR mouse at 100 mg/kg, ip measured upto 24 hrs by LC-MS analysis; assay type: ADME, organism-based; parameters: route intraperitoneal, dose 100 mg/kg, time <=24; settings: in vivo; in short: as §2

SMILES	AUC(0-inf)
O=C1c2ccccc2C(=O)c2c1cc(NS(=O)(=O)c1ccc(-c3ccccc3)cc1)c(O)c2O	245 µg·h/mL

test system: not listed separately; assay: Apparent oral clearance in ICR mouse at 100 mg/kg, ip measured upto 24 hrs by LC-MS analysis; assay type: ADME, organism-based; settings: in vivo; in short: as §2

SMILES	CL/F
O=C1c2ccccc2C(=O)c2c1cc(NS(=O)(=O)c1ccc(-c3ccccc3)cc1)c(O)c2O	0.193 mL/min

test system: not listed separately; assay: Cmax in ICR mouse at 100 mg/kg, ip measured upto 24 hrs by LC-MS analysis; assay type: ADME, organism-based; parameters: route intraperitoneal, dose 100 mg/kg, time <=24; settings: in vivo; in short: as §2

SMILES	Cmax
O=C1c2ccccc2C(=O)c2c1cc(NS(=O)(=O)c1ccc(-c3ccccc3)cc1)c(O)c2O	131 µg/mL

test system: not listed separately; assay: Tmax in ICR mouse at 100 mg/kg, ip measured upto 24 hrs by LC-MS analysis; assay type: ADME, organism-based; settings: in vivo; in short: as §2

SMILES	Tmax
O=C1c2ccccc2C(=O)c2c1cc(NS(=O)(=O)c1ccc(-c3ccccc3)cc1)c(O)c2O	0.25 h

test system: not listed separately; assay: Apparent oral volume of distribution in ICR mouse at 100 mg/kg, ip measured upto 24 hrs by LC-MS analysis; assay type: ADME, organism-based; settings: in vivo; in short: as §2

SMILES	Vd/F
O=C1c2ccccc2C(=O)c2c1cc(NS(=O)(=O)c1ccc(-c3ccccc3)cc1)c(O)c2O	71.64 mL

test system: not listed separately; assay: Half life in ICR mouse at 100 mg/kg, ip measured upto 24 hrs by LC-MS analysis; assay type: ADME, organism-based; settings: in vivo; in short: as §2

SMILES	half-life
O=C1c2ccccc2C(=O)c2c1cc(NS(=O)(=O)c1ccc(-c3ccccc3)cc1)c(O)c2O	4.28 h

test system: NCI-H1299; assay: Antitumor activity against human NCI-H1299 cells xenografted in ICR mouse assessed as tumor weight at 100 mg/kg,qd ip upto 8 days relative to control; assay type: functional, organism-based; settings: nude, time day <=8, in the assay text read “nude mouse” for “ICR mouse”
In short: (§3)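 Nude mice (male, 4–6 weeks) given 5×10^6 H1299 cells in PBS subcutaneously at both flanks; at ~200 mm³ randomised to vehicle or 100 mg/kg i.p. once daily; volume (L×W×W)×π/6, body weight tracked; terminal tumour weights, Ki67 IHC on tumours, H&E of kidney and liver; mean ± s.e.m., unpaired t-test.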

SMILES	Activity
O=C1c2ccccc2C(=O)c2c1cc(NS(=O)(=O)c1ccc(-c3ccccc3)cc1)c(O)c2O	Active

test system: NCI-H1299; assay: Inhibition of oxidative phosphorylation in human NCI-H1299 cells assessed as decrease in oxygen consumption rate at 10 to 20 uM pretreated for 80 mins in presence of glucose/2-DG and oligomycin by seahorse XF24 extracellular flux analyzer assay; assay type: functional, cell-based; settings: dose microM 10-20, time 80.0 min

SMILES	inhibition
O=C1c2ccccc2C(=O)c2c1cc(NS(=O)(=O)c1ccc(-c3ccccc3)cc1)c(O)c2O	Active

test system: NCI-H1299; assay: Induction of ROS production in human H1299 cells using carboxy-H2DCFDA at 10 to 20 uM incubated for 24 hrs by FACS analysis; assay type: functional, cell-based; settings: dose microM 10-20
In short: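 H1299 cells, 2×10^5 per well, loaded 24 h after seeding with 12.5 µM carboxy-H2DCFDA for 60 min after PBS wash; harvested and analysed by flow cytometry, excitation 490/emission 530 nm.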

SMILES	Activity
O=C1c2ccccc2C(=O)c2c1cc(NS(=O)(=O)c1ccc(-c3ccccc3)cc1)c(O)c2O	Active

test system: NCI-H1299; assay: Reduction in lactate production in human H1299 cells at 10 to 20 uM incubated for 24 hrs colorimetry based lactate assay; assay type: functional, cell-based; settings: dose microM 10-20
In short: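 Cells grown overnight at 37 °C; at 50% confluence switched to phenol red-free, serum-free RPMI for 1 h at 37 °C; medium lactate measured colorimetrically with a kit, normalised to microscope cell counts.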

SMILES	Activity
O=C1c2ccccc2C(=O)c2c1cc(NS(=O)(=O)c1ccc(-c3ccccc3)cc1)c(O)c2O	Active

test system: NCI-H1299; assay: Inhibition of glucose metabolism in human H1299 cells assessed as reduction in ATP level at 10 to 20 uM; assay type: functional, cell-based; settings: dose microM 10-20

SMILES	inhibition
O=C1c2ccccc2C(=O)c2c1cc(NS(=O)(=O)c1ccc(-c3ccccc3)cc1)c(O)c2O	Active

biological target: 5'-AMP-activated protein kinase catalytic subunit alpha-2 (Homo sapiens) (UniProt P54646); assay: Activation of AMPK in human H1299 cells assessed as increase in AMPK phosphorylation at 10 to 20 uM by Western blot analysis; assay type: cell-based; settings: NCI-H1299, filed as activator, dose microM 10-20
Sequence (P54646 whole entry, looked up): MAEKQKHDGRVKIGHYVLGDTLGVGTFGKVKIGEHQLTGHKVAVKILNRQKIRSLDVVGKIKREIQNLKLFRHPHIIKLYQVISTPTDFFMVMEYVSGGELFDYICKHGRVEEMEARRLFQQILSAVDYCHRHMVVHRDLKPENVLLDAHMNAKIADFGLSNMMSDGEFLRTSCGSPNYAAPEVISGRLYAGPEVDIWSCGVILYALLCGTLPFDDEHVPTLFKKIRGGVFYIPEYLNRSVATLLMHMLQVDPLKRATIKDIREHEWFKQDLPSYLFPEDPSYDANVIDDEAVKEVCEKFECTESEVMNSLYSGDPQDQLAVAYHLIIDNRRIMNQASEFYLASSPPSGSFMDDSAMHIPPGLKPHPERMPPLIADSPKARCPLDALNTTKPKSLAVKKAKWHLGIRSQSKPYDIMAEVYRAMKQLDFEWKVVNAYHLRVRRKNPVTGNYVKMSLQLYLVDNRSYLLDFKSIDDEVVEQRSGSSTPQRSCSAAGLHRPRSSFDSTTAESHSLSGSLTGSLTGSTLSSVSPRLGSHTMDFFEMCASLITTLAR

SMILES	Activity
O=C1c2ccccc2C(=O)c2c1cc(NS(=O)(=O)c1ccc(-c3ccccc3)cc1)c(O)c2O	Active

test system: not listed separately; assay: […] xenografted with human NCI-H1299 cells assessed as kidney histology at 100 mg/kg, ip qd upto 8 days by haematoxylin and eosin staining-based light microscopic analysis; assay type: organism-based; settings: in vivo, 192 h, time <=8 day; in short: as §3

SMILES	Activity
O=C1c2ccccc2C(=O)c2c1cc(NS(=O)(=O)c1ccc(-c3ccccc3)cc1)c(O)c2O	Non-Toxic

test system: NCI-H1299; assay: Inhibition of anaerobic glycolysis in human NCI-H1299 cells assessed as decrease in glycolysis rate pretreated for 12 hrs in presence of glucose/2-DG and oligomycin by […]; assay type: functional, cell-based; settings: not given
In short: (§4)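 H1299 cells, 10,000 per well, exposed to 10 or 20 µM or PBS for 12 h, then Seahorse XF96. Glycolysis stress: glucose 10 mM, oligomycin 1 µM, 2-DG 50 mM (ECAR). Mito stress: oligomycin 1 µM, FCCP 1 µM, rotenone/antimycin A 0.5 µM (OCR). Normalised to cell number; triplicates, mean ± s.d.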

SMILES	inhibition
O=C1c2ccccc2C(=O)c2c1cc(NS(=O)(=O)c1ccc(-c3ccccc3)cc1)c(O)c2O	Dose-dependent effect

test system: NCI-H1299; assay: Inhibition of anaerobic glycolysis in human NCI-H1299 cells assessed as decrease in glycolytic capacity pretreated for 12 hrs in presence of glucose/2-DG and oligomycin by […] assay; assay type: functional, cell-based; settings: not given; in short: as §4

SMILES	inhibition
O=C1c2ccccc2C(=O)c2c1cc(NS(=O)(=O)c1ccc(-c3ccccc3)cc1)c(O)c2O	Dose-dependent effect

test system: NCI-H1299; assay: Inhibition of anaerobic glycolysis in human NCI-H1299 cells assessed as decrease in glycolytic reserve pretreated for 12 hrs in presence of glucose/2-DG and oligomycin by […]; assay type: functional, cell-based; settings: not given; in short: as §4

SMILES	inhibition
O=C1c2ccccc2C(=O)c2c1cc(NS(=O)(=O)c1ccc(-c3ccccc3)cc1)c(O)c2O	Dose-dependent effect

test system: NCI-H1299; assay: Inhibition of oxidative phosphorylation in human NCI-H1299 cells assessed as decrease in basal respiration at 10 to 20 uM pretreated for 12 hrs in presence of glucose/2-DG and oligomycin by […] assay; assay type: functional, cell-based; settings: dose microM 10-20, time 12.0 hrs; in short: as §4

SMILES	inhibition
O=C1c2ccccc2C(=O)c2c1cc(NS(=O)(=O)c1ccc(-c3ccccc3)cc1)c(O)c2O	Active

test system: NCI-H1299; assay: Inhibition of oxidative phosphorylation in human NCI-H1299 cells assessed as decrease in maximal respiration at 10 to 20 uM pretreated for 12 hrs in presence of glucose/2-DG and oligomycin by […]; assay type: functional, cell-based; settings: dose microM 10-20, time 12.0 hrs; in short: as §4

SMILES	inhibition
O=C1c2ccccc2C(=O)c2c1cc(NS(=O)(=O)c1ccc(-c3ccccc3)cc1)c(O)c2O	Active

test system: NCI-H1299; assay: Inhibition of oxidative phosphorylation in human NCI-H1299 cells assessed as decrease in spare capacity at 10 to 20 uM pretreated for 12 hrs in presence of glucose/2-DG and oligomycin by […]; assay type: functional, cell-based; settings: dose microM 10-20, time 12.0 hrs; in short: as §4

SMILES	inhibition
O=C1c2ccccc2C(=O)c2c1cc(NS(=O)(=O)c1ccc(-c3ccccc3)cc1)c(O)c2O	Active

test system: not listed separately; assay: Toxicity in nude mouse xenografted with human NCI-H1299 cells assessed as body weight loss at 100 mg/kg, ip qd upto 8 days; settings: in vivo, 192 h

SMILES	Activity
O=C1c2ccccc2C(=O)c2c1cc(NS(=O)(=O)c1ccc(-c3ccccc3)cc1)c(O)c2O	Non-Toxic

test system: NCI-H1299; assay: Antitumor activity against human NCI-H1299 cells xenografted in nude mouse assessed as tumor volume at 100 mg/kg,qd ip measured upto 8 days relative to control; settings: time day <=8

SMILES	Activity
O=C1c2ccccc2C(=O)c2c1cc(NS(=O)(=O)c1ccc(-c3ccccc3)cc1)c(O)c2O	Active

test system: not listed separately; assay: Toxicity in nude mouse xenografted with human NCI-H1299 cells assessed as kidney and liver histology at 100 mg/kg, ip qd upto 8 days by haematoxylin and eosin staining-based light microscopic analysis; settings: in vivo, 192 h

SMILES	Activity
O=C1c2ccccc2C(=O)c2c1cc(NS(=O)(=O)c1ccc(-c3ccccc3)cc1)c(O)c2O	Non-Toxic

test system: NCI-H1299; assay: Inhibition of anaerobic glycolysis in human NCI-H1299 cells assessed as decrease in extracellular acidification rate at 10 to 20 uM pretreated for 12 hrs in presence of glucose/2-DG and oligomycin by seahorse XF96 extracellular flux analyzer assay; settings: dose microM 10-20, time 12 h

SMILES	inhibition
O=C1c2ccccc2C(=O)c2c1cc(NS(=O)(=O)c1ccc(-c3ccccc3)cc1)c(O)c2O	Dose-dependent effect
